Measured values as given in ChEMBL document CHEMBL4610013, “Heteroarylamide smoothened inhibitors: Discovery of N-[2,4-dimethyl-5-(1-methylimidazol-4-yl)phenyl]-4-(2-pyridylmethoxy)benzamide (AZD8542) and N-[5-(1H-imidazol-2-yl)-2,4-dimethyl-phenyl]-4-(2- pyridylmethoxy)benzamide (AZD7254)” (Bioorg Med Chem, 2020).

What was measured:
[1] = Metabolic stability in rat hepatocytes assessed as intrinsic clearance measured per million cells; type: ADME, cell-based, Hepatocyte; conditions: read-out: CLH
[2] = Lipophilicity, logD of compound; type: physicochemical; conditions: octanol/water
[3] = Metabolic stability in human hepatocytes assessed as intrinsic clearance measured per million cells; type: ADME, cell-based, Hepatocyte; conditions: read-out: CLH
[4] = Drug level in mouse plasma at 40 mg/kg, po administered as single dose measured after 8 hrs; type: ADME, organism-based
Procedure, shortened: (§1)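 Plasma was taken from Colo205 tumour-bearing female nude mice sacrificed 1 or 8 h after a single 40 mg/kg oral dose. Drug concentrations were measured in µM.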

[5] = Drug level in mouse plasma at 40 mg/kg, po administered as single dose measured after 1 hr; type: ADME, organism-based; procedure, shortened: as §1
[6] = Metabolic stability in rat liver microsomes assessed as intrinsic clearance; type: ADME, Microsome; conditions: read-out: CLH
[7] = Metabolic stability in human liver microsomes assessed as intrinsic clearance; type: ADME, Microsome; conditions: read-out: CLH
[8] = Half life in rat; type: ADME; conditions: in vivo
[9] = Clearance in mouse; type: ADME, organism-based; conditions: in vivo
[10] = Half life in dog; type: ADME, Canis lupus familiaris; conditions: in vivo
[11] = Clearance in guinea pig; type: ADME, Cavia porcellus; conditions: in vivo
[12] = Oral bioavailability in dog; type: ADME, organism-based, Canis lupus familiaris; conditions: in vivo
[13] = Oral bioavailability in rat; type: ADME, organism-based; conditions: in vivo
[14] = Volume of distribution at steady state in guinea pig; type: ADME, Cavia porcellus; conditions: in vivo, read-out: Vdss
[15] = Oral bioavailability in mouse; type: ADME, organism-based; conditions: in vivo
[16] = Volume of distribution at steady state in dog; type: ADME, Canis lupus familiaris; conditions: in vivo, read-out: Vdss
[17] = Half life in guinea pig; type: ADME, Cavia porcellus; conditions: in vivo
[18] = system: MDR1; assay: Apparent permeability in LLC-PK1 cells expressing MDR1; type: ADME, cell-based, Sus scrofa; conditions: pig
Procedure, shortened: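 The cells were MDR1-LLC PK1, a line engineered to express the P-gp efflux pump. Permeability was taken as apical-to-basolateral Papp (10⁻⁶ cm/s), and the efflux ratio was also derived.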

[19] = Metabolic stability in dog hepatocytes assessed as intrinsic clearance measured per million cells; type: ADME, cell-based, Canis lupus familiaris, Hepatocyte; conditions: read-out: CLH
[20] = Clearance in dog; type: ADME, Canis lupus familiaris; conditions: in vivo
[21] = Half life in mouse; type: ADME, organism-based; conditions: in vivo
[22] = Volume of distribution at steady state in mouse; type: ADME, organism-based; conditions: in vivo, read-out: Vdss
[23] = Volume of distribution at steady state in rat; type: ADME; conditions: in vivo, read-out: Vdss
[24] = Clearance in rat; type: ADME; conditions: in vivo
[25] = Metabolic stability in mouse hepatocytes assessed as intrinsic clearance measured per million cells; type: ADME, cell-based, Hepatocyte; conditions: read-out: CLH

SMILES | logD [2] | concentration at 8 h [4] | concentration at 1 h [5] | microsomal CLint [6] | microsomal CLint [7] | also measured
Cc1cc(C)c(-c2cnc(C)n2C)cc1NC(=O)c1ccc(OCc2ccccn2)cc1 | 2.8 | 0.28 µM | 2.9 µM | – | – | hepatocyte CLint [1]: 32 µL/min/1e6 cells; hepatocyte CLint [3]: 12 µL/min/1e6 cells
Cc1cc(C)c(-c2nc3ccccc3[nH]2)cc1NC(=O)c1ccc(OCc2ccccn2)cc1 | > 3.5 | – | – | 21 µL/min/mg | 30 µL/min/mg | –
Cc1cc(Cl)c(-c2cn(C)c(C)n2)cc1NC(=O)c1ccc(OCc2ccccn2)cc1 | 3.3 | – | – | – | – | –
Cc1cc(C)c(-c2cccnc2)cc1NC(=O)c1ccc(OCc2ccccn2)cc1 | > 3 | – | – | 78 µL/min/mg | 62 µL/min/mg | –
CS(=O)(=O)c1ccc(C(=O)Nc2ccc(Cl)c(-c3ccccn3)c2)c(Cl)c1 [VISMODEGIB] | 2.8 | 18.8 µM | 10.3 µM | – | – | half-life [8]: 1.9 h; clearance [9]: 5.6 mL/min/kg; bioavailability [13]: 49%; bioavailability [15]: 33%; hepatocyte CLint [1]: 16 µL/min/1e6 cells; hepatocyte CLint [3]: < 1 µL/min/1e6 cells; half-life [21]: 1 h; clearance [24]: 2 mL/min/kg
Cc1cc(C)c(-c2c(C)nn(C)c2C)cc1NC(=O)c1ccc(OCc2ccccn2)cc1 | > 3 | – | – | 271 µL/min/mg | 122 µL/min/mg | –
Cc1cc(C)c(-c2c[nH]nc2C)cc1NC(=O)c1ccc(OCc2ccccn2)cc1 | > 3 | 0.23 µM | 5.5 µM | 55 µL/min/mg | 20 µL/min/mg | –
Cc1cc(C)c(-c2ccc(N)cn2)cc1NC(=O)c1ccc(OCc2ccccn2)cc1 | 3.2 | – | – | 32 µL/min/mg | 9 µL/min/mg | –
Cc1cc(C)c(-c2cccc(N)n2)cc1NC(=O)c1ccc(OCc2ccccn2)cc1 | > 3 | – | – | 155 µL/min/mg | 88 µL/min/mg | –
Cc1cc(C)c(-c2ccc(N)nn2)cc1NC(=O)c1ccc(OCc2ccccn2)cc1 | 2.6 | 2.7 µM | 33 µM | 8 µL/min/mg | < 4 µL/min/mg | –
Cc1ccc(-c2ncc[nH]2)c(C)c1NC(=O)c1ccc(OCc2ccccn2)cc1 | 2.8 | 0.14 µM | 3.3 µM | – | – | –
Cc1csc(-c2cc(NC(=O)c3ccc(OCc4ccccn4)cc3)c(C)cc2C)n1 | > 3 | – | – | 147 µL/min/mg | 513 µL/min/mg | –
Cc1cc(F)c(-c2ncc[nH]2)cc1NC(=O)c1ccc(OCc2ccccn2)cc1 | 3 | 20 µM | 58 µM | – | – | hepatocyte CLint [1]: 14 µL/min/1e6 cells
Cc1cc(C)c(-c2ccccn2)cc1NC(=O)c1ccc(OCc2ccccn2)cc1 | > 3 | – | – | 296 µL/min/mg | 209 µL/min/mg | –
Cc1cc(Cl)c(-c2nccn2C)cc1NC(=O)c1ccc(OCc2ccccn2)cc1 | 3.2 | – | – | – | – | –
Cc1cc(Cl)c(-c2ncc[nH]2)cc1NC(=O)c1ccc(OCc2ccccn2)cc1 | > 3 | – | – | – | – | –

Second part, led by results:

logD [2] | concentration at 8 h [4] | concentration at 1 h [5] | microsomal CLint [6] | microsomal CLint [7] | SMILES | also measured
2.7 | – | – | – | – | Cc1ccc(-c2cn(C)c(C)n2)cc1NC(=O)c1ccc(OCc2ccccn2)cc1 | –
2.8 | – | – | – | – | Cc1ccc(-c2c[nH]cn2)cc1NC(=O)c1ccc(OCc2ccccn2)cc1 | –
3.1 | 1.9 µM | 22.3 µM | – | – | Cc1cc(C)c(-c2ncc[nH]2)cc1NC(=O)c1ccc(OCc2ccccn2)cc1 | half-life [8]: 1.1 h; clearance [9]: 31 mL/min/kg; half-life [10]: 3.3 h; clearance [11]: 18 mL/min/kg; bioavailability [12]: 100%; bioavailability [13]: 100%; Vd [14]: 1.8 L/kg; bioavailability [15]: 75%; Vd [16]: 0.9 L/kg; half-life [17]: 1.5 h; Papp [18]: 7.5 ×10⁻⁶ cm/s; hepatocyte CLint [1]: 18 µL/min/1e6 cells; hepatocyte CLint [19]: 1.4 µL/min/1e6 cells; clearance [20]: 4 mL/min/kg; hepatocyte CLint [3]: 9 µL/min/1e6 cells; half-life [21]: 0.7 h; Vd [22]: 1.6 L/kg; Vd [23]: 1.2 L/kg; clearance [24]: 24 mL/min/kg; hepatocyte CLint [25]: 6.6 µL/min/1e6 cells
2.5 | 16 µM | 63 µM | – | – | Cc1ccc(-c2cn(C)cn2)cc1NC(=O)c1ccc(OCc2ccccn2)cc1 | –
3 | 16 µM | 94 µM | – | – | Cc1cc(C)c(-c2cn(C)cn2)cc1NC(=O)c1ccc(OCc2ccccn2)cc1 | half-life [8]: 2.4 h; clearance [9]: 6.1 mL/min/kg; half-life [10]: 1.4 h; clearance [11]: 1.6 mL/min/kg; bioavailability [12]: 32%; bioavailability [13]: 90%; Vd [14]: 0.5 L/kg; bioavailability [15]: 70%; Vd [16]: 0.5 L/kg; half-life [17]: 4.2 h; Papp [18]: 16.5 ×10⁻⁶ cm/s; hepatocyte CLint [1]: 19 µL/min/1e6 cells; hepatocyte CLint [19]: 10 µL/min/1e6 cells; clearance [20]: 4.7 mL/min/kg; hepatocyte CLint [3]: 6 µL/min/1e6 cells; half-life [21]: 0.8 h; Vd [22]: 0.4 L/kg; Vd [23]: 0.2 L/kg; clearance [24]: 1.7 mL/min/kg; hepatocyte CLint [25]: < 1 µL/min/1e6 cells
3 | 7.5 µM | – | – | – | Cc1ccc(-c2ncc[nH]2)cc1NC(=O)c1ccc(OCc2ccccn2)cc1 | –
3.1 | – | – | – | – | Cc1cc(Cl)c(-c2cn(C)cn2)cc1NC(=O)c1ccc(OCc2ccccn2)cc1 | –
2.8 | – | – | – | – | Cc1ccc(-c2nccn2C)cc1NC(=O)c1ccc(OCc2ccccn2)cc1 | –
2.8 | 0.08 µM | 1.8 µM | – | – | Cc1ccc(-c2cnc(C)n2C)cc1NC(=O)c1ccc(OCc2ccccn2)cc1 | –
2.9 | – | – | – | – | Cc1ccc(-c2[nH]cnc2C)cc1NC(=O)c1ccc(OCc2ccccn2)cc1 | –
3 | – | – | – | – | Cc1nc(-c2ccc(C)c(NC(=O)c3ccc(OCc4ccccn4)cc3)c2)c[nH]1 | –
